Results on five compounds are retold here after ChEMBL document CHEMBL1157100, “The alkyl-connected 2-amino-6-vinylpurine (AVP) crosslinking agent for improved selectivity to the cytosine base in RNA” (Bioorg Med Chem, 2010).

Assay type in all cases: nucleic-acid assay
Test [1] concerns Nucleic Acid. Description: Binding affinity to FAM-tagged r-(CAAGCGGAGAAAYUAAUUGCGGGUCGC)-RNA assessed as crosslinking at 10 uM by alkylation method. The method in brief:
(§1)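 Reactive ODN at 10 µM with 1 µM FAM-labeled target DNA or RNA in 100 mM NaCl, 50 mM MES pH 5 plus RNase OUT, mixed at 0 °C and then incubated at 37 °C. Reactions were stopped at set times with formamide/EDTA/bromophenol blue buffer. Products were resolved on 15% denaturing polyacrylamide gel with 7 M urea, and FAM band intensities were quantified to give crosslinking yield.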

Test [2] has as its system Nucleic Acid. The test can be described thus: Binding affinity to r-(CGCUGGGCGUUAAUCAAAGAGGCGAAC)-RNA assessed as melting temperature at 1.5 uM by UV-visible spectrophotometry. The method in brief:
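Each strand at 1.5 µM: ODN plus complementary 27-mer RNA in 100 mM NaCl, 50 mM MES pH 5. Samples were heated at 85 °C for 10 min and cooled slowly. Melting curves were recorded at 260 nm while warming 20 to 80 °C at 1.0 °C/min to obtain Tm.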

Test [3] concerns Nucleic Acid. Description: Binding affinity to FAM-tagged d-(GAAAYAAGAGGAAAGA)-DNA assessed as crosslinking at 10 uM by alkylation method. The method in brief: as §1
The test system of test [4] is Nucleic Acid. The test can be described thus: Binding affinity to FAM-tagged r-(GAAAYAAGAGGAAAGA)-RNA assessed as crosslinking at 10 uM by alkylation method. In outline: as §1

Calls of active or inactive are those of the source. The rule behind the calls is not given here.

Consider `CSCCc1nc(N)nc2c1ncn2[C@H]1C[C@H](OP(=O)(O)OC[C@H]2O[C@@H](n3cnc4c(N)ncnc43)[C@H](O)[C@@H]2OP(=O)(O)OC[C@H]2O[C@@H](n3cc(C)c(=O)[nH]c3=O)C[C@@H]2OP(=O)(O)OC[C@H]2O[C@@H](n3cc(C)c(=O)[nH]c3=O)C[C@@H]2OP(=O)(O)OC[C@H]2O[C@@H](n3cnc4c(N)ncnc43)[C@H](O)[C@@H]2OP(=O)(O)OC[C@H]2O[C@@H](n3cnc4c(N)ncnc43)[C@H](O)[C@@H]2OP(=O)(O)OC[C@H]2O[C@@H](n3ccc(N)nc3=O)[C@H](O)[C@@H]2OP(=O)(O)OC[C@H]2O[C@@H](n3cnc4c(=O)[nH]c(N)nc43)[C@H](O)[C@@H]2OP(=O)(O)OC[C@H]2O[C@@H](n3ccc(N)nc3=O)[C@H](O)[C@@H]2OP(=O)(O)OC[C@H]2O[C@@H](n3ccc(N)nc3=O)[C@H](O)[C@@H]2OP(=O)(O)O)[C@@H](COP(=O)(O)O[C@H]2C[C@H](n3cc(C)c(=O)[nH]c3=O)O[C@@H]2COP(=O)(O)O[C@H]2C[C@H](n3cc(C)c(=O)[nH]c3=O)O[C@@H]2COP(=O)(O)O[C@H]2C[C@H](n3cc(C)c(=O)[nH]c3=O)O[C@@H]2COP(=O)(O)O[C@H]2[C@@H](O)[C@H](n3ccc(N)nc3=O)O[C@@H]2COP(=O)(O)O[C@H]2C[C@H](n3cc(C)c(=O)[nH]c3=O)O[C@@H]2COP(=O)(O)O[C@H]2[C@@H](O)[C@H](n3ccc(N)nc3=O)O[C@@H]2COP(=O)(O)O[C@H]2[C@@H](O)[C@H](n3ccc(N)nc3=O)O[C@@H]2COP(=O)(O)O[C@H]2[C@@H](O)[C@H](n3cnc4c(=O)[nH]c(N)nc43)O[C@@H]2COP(=O)(O)O[C@H]2[C@@H](O)[C@H](n3ccc(N)nc3=O)O[C@@H]2COP(=O)(O)O[C@H]2C[C@H](n3cc(C)c(=O)[nH]c3=O)O[C@@H]2COP(=O)(O)O[C@H]2C[C@H](n3cc(C)c(=O)[nH]c3=O)O[C@@H]2CO)O1`, for which the result in the test with Nucleic Acid [1] was Active. Besides, in the test with Nucleic Acid [2], the Tm amounted to 49.4 °C.
With `CSCCc1nc(N)nc2c1ncn2C[C@H]1C[C@H](OP(=O)(O)OC[C@H]2O[C@@H](n3cc(C)c(=O)[nH]c3=O)C[C@@H]2OP(=O)(O)OC[C@H]2O[C@@H](n3cc(C)c(=O)[nH]c3=O)C[C@@H]2OP(=O)(O)OC[C@H]2O[C@@H](n3ccc(N)nc3=O)[C@H](O)[C@@H]2OP(=O)(O)OC[C@H]2O[C@@H](n3cc(C)c(=O)[nH]c3=O)C[C@@H]2OP(=O)(O)OC[C@H]2O[C@@H](n3ccc(N)nc3=O)[C@H](O)[C@@H]2OP(=O)(O)OC[C@H]2O[C@@H](n3ccc(N)nc3=O)[C@H](O)[C@@H]2OP(=O)(O)OC[C@H]2O[C@@H](n3cc(C)c(=O)[nH]c3=O)C[C@@H]2OP(=O)(O)OC[C@H]2O[C@@H](n3cc(C)c(=O)[nH]c3=O)C[C@@H]2OP(=O)(O)OC[C@H]2O[C@@H](n3cc(C)c(=O)[nH]c3=O)C[C@@H]2OP(=O)(O)OC[C@H]2O[C@@H](n3ccc(N)nc3=O)[C@H](O)[C@@H]2OP(=O)(O)OC[C@H]2O[C@@H](n3cc(C)c(=O)[nH]c3=O)C[C@@H]2OP(=O)(O)O)[C@@H](COP(=O)(O)O[C@H]2C[C@H](n3cc(C)c(=O)[nH]c3=O)O[C@@H]2COP(=O)(O)O[C@H]2C[C@H](n3cc(C)c(=O)[nH]c3=O)O[C@@H]2COP(=O)(O)O[C@H]2C[C@H](n3cc(C)c(=O)[nH]c3=O)O[C@@H]2COP(=O)(O)O[C@H]2[C@@H](O)[C@H](n3ccc(N)nc3=O)O[C@@H]2CO)O1`, the result in the test with Nucleic Acid [3] and with Nucleic Acid [4] was inactive.
Consider `Cc1cn([C@H]2C[C@H](OP(=O)(O)OC[C@H]3O[C@@H](n4cc(C)c(=O)[nH]c4=O)C[C@@H]3OP(=O)(O)OC[C@H]3O[C@@H](n4ccc(N)nc4=O)[C@H](O)[C@@H]3OP(=O)(O)OC[C@H]3O[C@@H](n4cnc5c(=O)[nH]c(N)nc54)[C@H](O)[C@@H]3OP(=O)(O)OC[C@H]3O[C@@H](n4ccc(N)nc4=O)[C@H](O)[C@@H]3OP(=O)(O)OC[C@H]3O[C@@H](n4ccc(N)nc4=O)[C@H](O)[C@@H]3OP(=O)(O)OC[C@H]3O[C@@H](n4cc(C)c(=O)[nH]c4=O)C[C@@H]3OP(=O)(O)OC[C@H]3O[C@@H](n4ccc(N)nc4=O)[C@H](O)[C@@H]3OP(=O)(O)OC[C@H]3O[C@@H](n4cc(C)c(=O)[nH]c4=O)C[C@@H]3OP(=O)(O)OC[C@H]3O[C@@H](n4cc(C)c(=O)[nH]c4=O)C[C@@H]3OP(=O)(O)OC[C@H]3O[C@@H](n4cc(C)c(=O)[nH]c4=O)C[C@@H]3OP(=O)(O)OC[C@H]3O[C@@H](n4cnc5c(=O)[nH]c(N)nc54)[C@H](O)[C@@H]3OP(=O)(O)OC[C@H]3O[C@@H](n4cnc5c(N)ncnc54)[C@H](O)[C@@H]3OP(=O)(O)OC[C@H]3O[C@@H](n4cc(C)c(=O)[nH]c4=O)C[C@@H]3OP(=O)(O)OC[C@H]3O[C@@H](n4cc(C)c(=O)[nH]c4=O)C[C@@H]3OP(=O)(O)OC[C@H]3O[C@@H](n4cnc5c(N)ncnc54)[C@H](O)[C@@H]3OP(=O)(O)OC[C@H]3O[C@@H](n4cnc5c(N)ncnc54)[C@H](O)[C@@H]3OP(=O)(O)OC[C@H]3O[C@@H](n4ccc(N)nc4=O)[C@H](O)[C@@H]3OP(=O)(O)OC[C@H]3O[C@@H](n4cnc5c(=O)[nH]c(N)nc54)[C@H](O)[C@@H]3OP(=O)(O)OC[C@H]3O[C@@H](n4ccc(N)nc4=O)[C@H](O)[C@@H]3OP(=O)(O)OC[C@H]3O[C@@H](n4ccc(N)nc4=O)[C@H](O)[C@@H]3OP(=O)(O)O)[C@@H](CO)O2)c(=O)[nH]c1=O`, for which the Tm with Nucleic Acid [2] is 55.8 °C.
Take `CSCCc1nc(N)nc2c1ncn2[C@H]1C[C@H](OP(=O)(O)OC[C@H]2O[C@@H](n3cc(C)c(=O)[nH]c3=O)C[C@@H]2OP(=O)(O)OC[C@H]2O[C@@H](n3cc(C)c(=O)[nH]c3=O)C[C@@H]2OP(=O)(O)OC[C@H]2O[C@@H](n3ccc(N)nc3=O)[C@H](O)[C@@H]2OP(=O)(O)OC[C@H]2O[C@@H](n3cc(C)c(=O)[nH]c3=O)C[C@@H]2OP(=O)(O)OC[C@H]2O[C@@H](n3ccc(N)nc3=O)[C@H](O)[C@@H]2OP(=O)(O)OC[C@H]2O[C@@H](n3ccc(N)nc3=O)[C@H](O)[C@@H]2OP(=O)(O)OC[C@H]2O[C@@H](n3cc(C)c(=O)[nH]c3=O)C[C@@H]2OP(=O)(O)OC[C@H]2O[C@@H](n3cc(C)c(=O)[nH]c3=O)C[C@@H]2OP(=O)(O)OC[C@H]2O[C@@H](n3cc(C)c(=O)[nH]c3=O)C[C@@H]2OP(=O)(O)OC[C@H]2O[C@@H](n3ccc(N)nc3=O)[C@H](O)[C@@H]2OP(=O)(O)OC[C@H]2O[C@@H](n3cc(C)c(=O)[nH]c3=O)C[C@@H]2OP(=O)(O)O)[C@@H](COP(=O)(O)O[C@H]2C[C@H](n3cc(C)c(=O)[nH]c3=O)O[C@@H]2COP(=O)(O)O[C@H]2C[C@H](n3cc(C)c(=O)[nH]c3=O)O[C@@H]2COP(=O)(O)O[C@H]2C[C@H](n3cc(C)c(=O)[nH]c3=O)O[C@@H]2COP(=O)(O)O[C@H]2[C@@H](O)[C@H](n3ccc(N)nc3=O)O[C@@H]2CO)O1`: the result in the test with Nucleic Acid [3] and in the test with Nucleic Acid [4] was inactive.
In the case of `CSCCc1nc(N)nc2c1ncn2CCCC[C@H]1C[C@H](OP(=O)(O)OC[C@H]2O[C@@H](n3cc(C)c(=O)[nH]c3=O)C[C@@H]2OP(=O)(O)OC[C@H]2O[C@@H](n3cc(C)c(=O)[nH]c3=O)C[C@@H]2OP(=O)(O)OC[C@H]2O[C@@H](n3ccc(N)nc3=O)[C@H](O)[C@@H]2OP(=O)(O)OC[C@H]2O[C@@H](n3cc(C)c(=O)[nH]c3=O)C[C@@H]2OP(=O)(O)OC[C@H]2O[C@@H](n3ccc(N)nc3=O)[C@H](O)[C@@H]2OP(=O)(O)OC[C@H]2O[C@@H](n3ccc(N)nc3=O)[C@H](O)[C@@H]2OP(=O)(O)OC[C@H]2O[C@@H](n3cc(C)c(=O)[nH]c3=O)C[C@@H]2OP(=O)(O)OC[C@H]2O[C@@H](n3cc(C)c(=O)[nH]c3=O)C[C@@H]2OP(=O)(O)OC[C@H]2O[C@@H](n3cc(C)c(=O)[nH]c3=O)C[C@@H]2OP(=O)(O)OC[C@H]2O[C@@H](n3ccc(N)nc3=O)[C@H](O)[C@@H]2OP(=O)(O)OC[C@H]2O[C@@H](n3cc(C)c(=O)[nH]c3=O)C[C@@H]2OP(=O)(O)O)[C@@H](COP(=O)(O)O[C@H]2C[C@H](n3cc(C)c(=O)[nH]c3=O)O[C@@H]2COP(=O)(O)O[C@H]2C[C@H](n3cc(C)c(=O)[nH]c3=O)O[C@@H]2COP(=O)(O)O[C@H]2C[C@H](n3cc(C)c(=O)[nH]c3=O)O[C@@H]2COP(=O)(O)O[C@H]2[C@@H](O)[C@H](n3ccc(N)nc3=O)O[C@@H]2CO)O1`, the outcome with Nucleic Acid [3] and in the test on Nucleic Acid [4] was inactive.
